Experimental data reported in ChEMBL document CHEMBL1147863, “Synthesis, antimicrobial activities and cytogenetic studies of newer diazepino quinoline derivatives via Vilsmeier-Haack reaction” (2007).
The source made the active and inactive calls. No cut-off for these calls is given here.

How the values were obtained:
Talaromyces funiculosus [1] = experiment: Antifungal activity against Penicillium funiculosum at 0.5% (w/v) concentration by disc diffusion method; type: functional
Procedure, shortened: (§1)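 Potato dextrose agar plates were seeded with a spore suspension (10⁶ spores/mL). Compounds in acetone at a final 0.5%, 1% or 2% w/v were loaded onto 5 mm filter-paper discs. Plates were incubated at 28 ± 2 °C for four days. Zone diameter was measured after subtracting the acetone-only plate zone, with carbendazim as standard.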

Aspergillus flavus [2] = experiment: Antifungal activity against Aspergillus flavus at 0.5% (w/v) concentration by disc diffusion method; type: functional; procedure, shortened: as §1
Salmonella typhi [3] = experiment: Antibacterial activity against Salmonella typhi at 0.25% (w/v) concentration after 24 hrs by disc diffusion method; type: functional, Salmonella enterica subsp. enterica serovar Typhi
Procedure, shortened: (§2)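 Disc diffusion on nutrient agar (pH 7.5 ± 0.2) swabbed with bacteria. Compounds were dissolved in chloroform at a final 0.125%, 0.25% or 0.5% w/v and loaded onto 5 mm filter-paper discs. Plates were incubated at 35 ± 2 °C for 24 h. The inhibition-zone diameter (mm) was reported after subtracting the zone of the solvent-only plate.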

Aspergillus flavus [4] = experiment: Antifungal activity against Aspergillus flavus at 1% (w/v) concentration by disc diffusion method; type: functional; procedure, shortened: as §1
Fusarium oxysporum [5] = experiment: Antifungal activity against Fusarium oxysporum at 2% (w/v) concentration by disc diffusion method; type: functional; procedure, shortened: as §1
Aeromonas hydrophila [6] = experiment: Antibacterial activity against Aeromonas hydrophila at 0.25% (w/v) concentration after 24 hrs by disc diffusion method; type: functional
Procedure, shortened: (§3)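 Disc diffusion on nutrient agar (pH 7.5 ± 0.2) swabbed with bacterial culture; compounds dissolved in chloroform at 0.125%, 0.25% or 0.5% w/v, soaked onto 5 mm filter paper discs placed on seeded plates. Incubated 35 ± 2 °C, 24 h; inhibition zone diameter (mm) measured, minus zone from solvent-only plate.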

Aeromonas hydrophila [7] = experiment: Antibacterial activity against Aeromonas hydrophila at 0.5% (w/v) concentration after 24 hrs by disc diffusion method; type: functional; procedure, shortened: as §3
Fusarium oxysporum [8] = experiment: Antifungal activity against Fusarium oxysporum at 0.5% (w/v) concentration by disc diffusion method; type: functional; procedure, shortened: as §1
Aeromonas hydrophila [9] = experiment: Antibacterial activity against Aeromonas hydrophila at 0.125% (w/v) concentration after 24 hrs by disc diffusion method; type: functional; procedure, shortened: as §3
Alternaria macrospora [10] = experiment: Antifungal activity against Alternaria macrospora at 0.5% (w/v) concentration by disc diffusion method; type: functional; procedure, shortened: as §1
Fusarium oxysporum [11] = experiment: Antifungal activity against Fusarium oxysporum at 1% (w/v) concentration by disc diffusion method; type: functional; procedure, shortened: as §1
Aspergillus flavus [12] = experiment: Antifungal activity against Aspergillus flavus at 2% (w/v) concentration by disc diffusion method; type: functional; procedure, shortened: as §1
Salmonella typhi [13] = experiment: Antibacterial activity against Salmonella typhi at 0.5% (w/v) concentration after 24 hrs by disc diffusion method; type: functional, Salmonella enterica subsp. enterica serovar Typhi; procedure, shortened: as §2
Talaromyces funiculosus [14] = experiment: Antifungal activity against Penicillium funiculosum at 2% (w/v) concentration by disc diffusion method; type: functional; procedure, shortened: as §1
Alternaria macrospora [15] = experiment: Antifungal activity against Alternaria macrospora at 2% (w/v) concentration by disc diffusion method; type: functional; procedure, shortened: as §1
[16] = Induction of chromosomal aberration in human peripheral blood leukocytes assessed as number of chromatid breaks at 20 ug/mL after 24 hrs; type: functional, Leukocyte
Procedure, shortened: (§4)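 Leukocytes from venous blood of three healthy non-smoking male donors, cultured at 37 °C for 72 h in McCoy's 5a with AB serum and PHA. Compound in 1% acetone was added at 0, 24 or 48 h after culture initiation (72, 48 or 24 h exposure), with water and acetone controls and triplicate cultures. Colchicine was added before harvest, then KCl hypotonic, fixation and Giemsa staining. Gaps and breaks were counted in 350 metaphases per treatment.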

Escherichia coli [17] = experiment: Antibacterial activity against Escherichia coli at 0.5% (w/v) concentration by after 24 hrs by disc diffusion method; type: functional; procedure, shortened: as §3
Talaromyces funiculosus [18] = experiment: Antifungal activity against Penicillium funiculosum at 1% (w/v) concentration by disc diffusion method; type: functional; procedure, shortened: as §1
Alternaria macrospora [19] = experiment: Antifungal activity against Alternaria macrospora at 1% (w/v) concentration by disc diffusion method; type: functional; procedure, shortened: as §1
[20] = Induction of chromosomal aberration in human peripheral blood leukocytes assessed as number of chromatid gaps at 20 ug/mL after 24 hrs; type: functional, Leukocyte; procedure, shortened: as §4
Salmonella typhi [21] = experiment: Antibacterial activity against Salmonella typhi at 0.125% (w/v) concentration after 24 hrs by disc diffusion method; type: functional, Salmonella enterica subsp. enterica serovar Typhi; procedure, shortened: as §2
Escherichia coli [22] = experiment: Antibacterial activity against Escherichia coli at 0.125% (w/v) concentration after 24 hrs by disc diffusion method; type: functional; procedure, shortened: as §3
Escherichia coli [23] = experiment: Antibacterial activity against Escherichia coli at 0.25% (w/v) concentration after 24 hrs by disc diffusion method; type: functional; procedure, shortened: as §3
[24] = Induction of chromosomal aberration in human peripheral blood leukocytes assessed as number of chromatid breaks at 20 ug/mL after 48 hrs; type: functional, Leukocyte; procedure, shortened: as §4
[25] = Induction of chromosomal aberration in human peripheral blood leukocytes assessed as number of chromatid gaps at 20 ug/mL after 48 hrs; type: functional, Leukocyte; procedure, shortened: as §4

Row | Compound | inhibition zone (IZ) (Aspergillus flavus [2]) | inhibition zone (IZ) (Salmonella typhi [3]) | inhibition zone (IZ) (Aspergillus flavus [4]) | inhibition zone (IZ) (Fusarium oxysporum [5]) | inhibition zone (IZ) (Aeromonas hydrophila [6]) | inhibition zone (IZ) (Aeromonas hydrophila [7]) | inhibition zone (IZ) (Fusarium oxysporum [8]) | inhibition zone (IZ) (Aeromonas hydrophila [9]) | inhibition zone (IZ) (Alternaria macrospora [10]) | inhibition zone (IZ) (Fusarium oxysporum [11]) | inhibition zone (IZ) (Aspergillus flavus [12]) | inhibition zone (IZ) (Salmonella typhi [13]) | inhibition zone (IZ) (Talaromyces funiculosus [14]) | inhibition zone (IZ) (Alternaria macrospora [15]) | Activity [16] | inhibition zone (IZ) (Escherichia coli [17]) | inhibition zone (IZ) (Talaromyces funiculosus [18]) | inhibition zone (IZ) (Alternaria macrospora [19]) | inhibition zone (IZ) (Salmonella typhi [21]) | inhibition zone (IZ) (Escherichia coli [23]) | other results
1 | Cc1cccc2c(Cl)c3c(nc12)C=CNN=C3 | 2 mm | 7 mm | 4 mm | 10 mm | 7 mm | 11 mm | 2 mm | 4 mm | 3 mm | 6 mm | 8 mm | 12 mm | 10 mm | 10 mm | 0.3% | 6 mm | 3 mm | 6 mm | 5 mm | 2 mm | Activity (Talaromyces funiculosus [1]): inactive; Activity [20]: 0.6%; Activity (Escherichia coli [22]): inactive
2 | Cc1ccc2c(Cl)c3c(nc2c1)C=CNN=C3 | 4 mm | 9 mm | 7 mm | 11 mm | 9 mm | 12 mm | 3 mm | 5 mm | 4 mm | 7 mm | 11 mm | 13 mm | 11 mm | 12 mm | 0.6% | 5 mm | 6 mm | 10 mm | 4 mm | 1 mm | inhibition zone (IZ) (Talaromyces funiculosus [1]): 3 mm; Activity [20]: 1.1%; Activity (Escherichia coli [22]): inactive
3 | Cc1ccc(C)c2c(Cl)c3c(nc12)C=CNN=C3 | 4 mm | 9 mm | 9 mm | 15 mm | 8 mm | 11 mm | 4 mm | 4 mm | 7 mm | 11 mm | 16 mm | 14 mm | 17 mm | 17 mm | 0.9% | 9 mm | 10 mm | 11 mm | 5 mm | 5 mm | inhibition zone (IZ) (Talaromyces funiculosus [1]): 5 mm; Activity [24]: 0.3%; Activity [20]: 2%; inhibition zone (IZ) (Escherichia coli [22]): 2 mm; Activity [25]: 0.9%
4 | Cc1ccc(C)c2c(Cl)c(C=O)c(/C=C/O)nc12 | 4 mm | 8 mm | 7 mm | 12 mm | 6 mm | 10 mm | 3 mm | 4 mm | 3 mm | 7 mm | 12 mm | 13 mm | 11 mm | 13 mm | – | 9 mm | 7 mm | 8 mm | 5 mm | 5 mm | inhibition zone (IZ) (Talaromyces funiculosus [1]): 3 mm; inhibition zone (IZ) (Escherichia coli [22]): 3 mm
